Assay outcomes from PubChem BioAssay.
Most compounds without a hit are left out; they make up all but 3.7% or so of the library.
KCNQ1 block = blocks the human KCNQ1 potassium channel | P51787 | CHO-K1 KCNQ1, FluxOR thallium flux fluorescence; hits give high values | B-score at 10 µM | hit rate 1.3% among 310,000 | AID 2642;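 active = compounds whose thallium flux B-score, printed positive for inhibition, exceeds three library SD while starting fluorescence stays within three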;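 also: channel opened by potassium depolarization with thallium stimulus after 20 min compound exposure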
Kir21 inh = blocks the mouse Kir2.1 inward-rectifier potassium channel | HEK293-Kir2.1, FluxOR thallium flux fluorescence; hits give low values | B-score at 10 µM | AID 1672 | P35561 | hit rate 0.85% among 310,000;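 active = fluorescence ratio B-score at or below minus 3 SD of library scores, with starting-brightness B-score within 2 SD, cut at about -4.2 in these data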;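 also: channel flux triggered by added potassium and thallium sulfate stimulus; B-score of peak minus minimum fluorescence over baseline after thallium stimulus; more negative B-score means stronger Kir2.1 block with less thallium influx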
hERG rescue = hERG (human) protection from proarrhythmic block. hit rate 0.51% among 310,000. CHO-hERG, FluxOR thallium flux, dofetilide IC70 present. activation (rescue from dofetilide block), less the hit threshold, % at 10 µM. AID 1511. Q12809;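 active = activation above the mean of controls blocked by dofetilide plus 5 SD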;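 also: thallium influx through hERG after potassium depolarization seen as dye fluorescence rise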
KCNQ1 pot = potentiators or activators of human KCNQ1 potassium channel; P51787; hit rate 0.35% among 310,000; CHO-K1 KCNQ1, thallium flux FluxOR fluorescence; hits give high values; B-score at 10 µM;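 active = fluorescence ratio B-score, a plate-corrected score, at least three library SD, with initial intensity B-score within 5 SD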
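assay system = CHO-K1 cells stably expressing KCNQ1 | medium = assay buffer, equal DMSO in all wells | timing = 37 °C overnight plating, 90-min dark dye load, 20-min compound pretreatment | measured by = kinetic FluxOR thallium fluorescence, 10-s 1-Hz baseline, 110-s post-stimulus read | measure = fluorescence change relative to baseline, converted to B score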
KCNK9 inh = blocks the human KCNK9 two-pore domain potassium channel. Q9NPC2. HEK293 KCNK9, FluxOR thallium flux fluorescence; hits give low values. B-score at 10 µM. hit rate 1.2% among 310,000. AID 488922;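 active = ratio B-score over 3 SD below the library mean, with starting fluorescence within 5 SD of its mean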;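 also: negative B-score means less thallium flux so channel inhibition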
Target sequence (Q9NPC2 whole entry, looked up, the tested form may be a part): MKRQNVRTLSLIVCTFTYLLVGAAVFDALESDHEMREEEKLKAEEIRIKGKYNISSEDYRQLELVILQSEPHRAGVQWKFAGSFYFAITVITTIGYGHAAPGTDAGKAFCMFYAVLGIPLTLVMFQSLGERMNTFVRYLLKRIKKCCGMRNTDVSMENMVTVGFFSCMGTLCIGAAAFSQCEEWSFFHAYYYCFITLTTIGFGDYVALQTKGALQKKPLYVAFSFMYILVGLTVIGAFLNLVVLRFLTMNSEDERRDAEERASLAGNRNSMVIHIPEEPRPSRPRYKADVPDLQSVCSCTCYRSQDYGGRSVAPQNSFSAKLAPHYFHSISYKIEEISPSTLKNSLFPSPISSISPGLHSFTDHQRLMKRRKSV
KCNK3 inh = human KCNK3 channel inhibition, primary screen; CHO-KCNK3 thallium flux, FluxOR fluorescence; hits give low values; B-score at 10 µM; hit rate 0.84% among 340,000;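 active = B-score under library mean minus 4 SD, starting fluorescence ratio at most library mean plus 5 SD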;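 also: more negative B-score means stronger inhibition of thallium flux through KCNK3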
Target sequence (O14649 whole entry, looked up): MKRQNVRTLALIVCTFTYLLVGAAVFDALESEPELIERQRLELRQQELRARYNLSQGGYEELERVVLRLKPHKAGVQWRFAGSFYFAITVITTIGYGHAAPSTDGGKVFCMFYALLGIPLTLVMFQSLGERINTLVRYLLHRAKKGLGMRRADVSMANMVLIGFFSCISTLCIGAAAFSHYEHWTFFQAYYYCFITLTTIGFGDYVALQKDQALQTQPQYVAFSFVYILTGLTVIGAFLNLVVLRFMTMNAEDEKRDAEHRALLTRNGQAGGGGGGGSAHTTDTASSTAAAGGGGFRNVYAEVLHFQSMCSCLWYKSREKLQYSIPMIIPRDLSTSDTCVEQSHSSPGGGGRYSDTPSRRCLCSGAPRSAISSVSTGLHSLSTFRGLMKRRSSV
KCNQ1 block val = confirmation of human KCNQ1 potassium channel inhibitors. inhibition, % at 10 µM. KCNQ1 cell line, FluxOR thallium flux fluorescence. shares compounds with KCNQ1 block. hit rate 93% among 1,600;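 active = primary screen active, with duplicate mean exceeding buffer control mean plus 3 SD of buffer wells, cut at about 28% in these data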;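 also: 0% = buffer control ratio and 100% = XE991 inhibitor control ratio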
CHO Tl flux = activity in parental CHO cells lacking KCNQ1 | shares compounds with KCNQ1 block | parental CHO-K1, FluxOR thallium flux fluorescence ratio; hits give low values; zero means no signal rise above baseline | fluorescence ratio (Tl flux) at 10 µM | hit rate 21% among 1,600 | AID 588366;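 active = mean of duplicate thallium-flux fluorescence ratios in parental host cells more than 5 SD below the buffer control mean, cut at about 0.38 in these data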;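 also: ratio is peak minus minimum fluorescence divided by baseline fluorescence; actives read low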
KCNQ2 spec = KCNQ1 inhibitor that also blocks rat KCNQ2 channel | shares compounds with KCNQ1 block | KCNQ2 cells, FluxOR thallium flux fluorescence | inhibition, % at 10 µM | hit rate 71% among 1,600;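 active = mean percent inhibition of the KCNQ2 thallium signal more than 5 SD above the buffer-only control wells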;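 also: KCNQ2 expressed in CHO cells; 0% = buffer control wells and 100% = XE-991 inhibitor control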
KCNQ1-KCNE1 inh = KCNQ1 inhibitor that also blocks human KCNQ1/KCNE1 channel; inhibition, % at 10 µM; hit rate 77% among 1,600; shares compounds with KCNQ1 block; KCNQ1/KCNE1 cells, FluxOR thallium flux fluorescence;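 active = mean percent inhibition of duplicate wells above the buffer-only control mean plus 3 SD of those controls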;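 also: 0% = buffer only wells and 100% = XE-991 inhibitor control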
* marks the source's active call; other numbers are inactive results.

How did CCCCCCCCCCCCCCCC[N+](C)(C)CCl do in these assays?
KCNK3 inh: inactive

How did CC(=O)Nc1ccc2nc(NC(=O)c3ccc([N+](=O)[O-])o3)sc2c1 do in these assays?
KCNQ1 block: inactive; Kir21 inh: -0.11; hERG rescue: 3.5; KCNQ1 pot: inactive; KCNK9 inh: inactive; KCNK3 inh: inactive

Results for Cc1cccc(OCC(=O)Nc2ccc3c(c2)nc(CCN2CCN(C)CC2)n3C)c1 ?
KCNQ1 block: 9*; Kir21 inh: -0.05; hERG rescue: -5.2; KCNQ1 pot: inactive; KCNK9 inh: inactive; KCNK3 inh: inactive; KCNQ1 block val: 0.0; CHO Tl flux: 0.501; KCNQ2 spec: inactive; KCNQ1-KCNE1 inh: inactive

Results for Cc1ccc(O)c(CNc2ccccn2)c1 ?
KCNQ1 block: inactive; Kir21 inh: 0.08; hERG rescue: -2.5; KCNQ1 pot: inactive; KCNK9 inh: inactive; KCNK3 inh: inactive

What do the screens show for `O=C(Nc1ccncc1)Nc1cccc(Cl)c1`?
KCNQ1 block: 7*; Kir21 inh: 2.13; hERG rescue: -22.5; KCNQ1 pot: inactive; KCNK9 inh: inactive; KCNK3 inh: inactive; KCNQ1 block val: 52.5*; CHO Tl flux: 0.481; KCNQ2 spec: inactive; KCNQ1-KCNE1 inh: 46.0%*

Results for COc1ccc(C(c2c(O)ccc3ccccc23)N2CCOCC2)c(OC)c1 (stereo not given) ?
KCNQ1 block: 7*; Kir21 inh: 1.26; hERG rescue: -31.4; KCNQ1 pot: inactive; KCNK9 inh: inactive; KCNK3 inh: inactive; KCNQ1 block val: 113.0*; CHO Tl flux: 0.349*; KCNQ2 spec: 108.3%*; KCNQ1-KCNE1 inh: 141.5%*

Results for COc1ccc(CC(=O)Nc2cccc(-c3nnc(-c4cccc(C)c4)o3)c2)cc1OC ?
KCNQ1 block: 10*; Kir21 inh: 0.82; hERG rescue: -34.4; KCNQ1 pot: inactive; KCNK9 inh: inactive; KCNK3 inh: inactive; KCNQ1 block val: 144.0*; CHO Tl flux: 0.32*; KCNQ2 spec: 131.7%*; KCNQ1-KCNE1 inh: 97.5%*

What do the screens show for `COc1ccc(-c2cc3ccccc3oc2=O)cc1NC(=O)c1ccc(Br)o1`?
KCNQ1 block: inactive; Kir21 inh: -0.76; hERG rescue: -0.7; KCNQ1 pot: inactive; KCNK9 inh: inactive; KCNK3 inh: inactive

How did CC(C)N1CCC2(CC1)N=C(c1ccc3c(c1)OCO3)CC(c1cc(Cl)ccc1O)N2 (stereo not given) do in these assays?
KCNQ1 block: 10*; Kir21 inh: -2.09; hERG rescue: -12.7; KCNQ1 pot: inactive; KCNK9 inh: inactive; KCNK3 inh: inactive; KCNQ1 block val: 49.5*; CHO Tl flux: 0.412; KCNQ2 spec: 106.3%*; KCNQ1-KCNE1 inh: 37.5%*

What do the screens show for `Cc1ccccc1OCC(=O)NNC(=O)c1cc(S(=O)(=O)N2CCOCC2)ccc1N1CCCC1`?
KCNQ1 block: inactive; Kir21 inh: 1.88; hERG rescue: -9.2; KCNQ1 pot: inactive; KCNK9 inh: inactive; KCNK3 inh: inactive

Results for COc1ccc(-n2nnnc2-c2ccc(S(C)(=O)=O)cc2Cl)cc1 ?
KCNQ1 block: inactive; Kir21 inh: -1.88; hERG rescue: -5.2; KCNQ1 pot: inactive; KCNK9 inh: inactive; KCNK3 inh: inactive

Results for O=[N+]([O-])c1cccc(/C=N/Nc2nc(N3CCOCC3)nc(N3CCOCC3)n2)c1 ?
KCNQ1 block: inactive; Kir21 inh: -1.2; hERG rescue: -9.3; KCNQ1 pot: inactive; KCNK9 inh: inactive; KCNK3 inh: inactive

How did NC(=O)CCn1c2ccccc2c2ccccc21 do in these assays?
KCNQ1 block: inactive; Kir21 inh: 2.62; hERG rescue: -9.1; KCNQ1 pot: inactive; KCNK9 inh: inactive; KCNK3 inh: inactive

Results for Cc1csc2c(N3CCN(C(=S)Nc4ccc(C(F)(F)F)cc4)CC3)ncnc12 ?
KCNQ1 block: 12*; Kir21 inh: 0.2; hERG rescue: -8.8; KCNQ1 pot: inactive; KCNK9 inh: inactive; KCNK3 inh: inactive; KCNQ1 block val: 82.5*; CHO Tl flux: 0.539; KCNQ2 spec: inactive; KCNQ1-KCNE1 inh: 178.0%*

How did CCCCN(CCCC)CC(O)CN(c1cc([N+](=O)[O-])ccc1OC)S(=O)(=O)c1ccccc1 (stereo not given) do in these assays?
KCNQ1 block: inactive; Kir21 inh: 0.07; hERG rescue: -15.0; KCNQ1 pot: inactive; KCNK9 inh: inactive; KCNK3 inh: inactive

Results for S=C(Nc1cccc(Cl)c1)NC1CCCCC1 ?
KCNQ1 block: 8*; Kir21 inh: -0.61; hERG rescue: -11.6; KCNQ1 pot: inactive; KCNK9 inh: inactive; KCNK3 inh: inactive; KCNQ1 block val: 49.5*; CHO Tl flux: 0.549; KCNQ2 spec: 59.7%*; KCNQ1-KCNE1 inh: 61.5%*

Results for Cc1ccc(S(=O)(=O)N2CCN(c3ncnc4scc(-c5ccc(F)cc5)c34)CC2)cc1 ?
KCNQ1 block: 8*; Kir21 inh: -0.67; hERG rescue: -17.8; KCNQ1 pot: inactive; KCNK9 inh: inactive; KCNK3 inh: inactive; KCNQ1 block val: 71.5*; CHO Tl flux: 0.469; KCNQ2 spec: 81.0%*; KCNQ1-KCNE1 inh: inactive

How did FC(F)(F)c1ccc(Oc2ccccc2Cl)nc1 do in these assays?
KCNQ1 block: inactive; Kir21 inh: -0.22; hERG rescue: -6.0; KCNQ1 pot: inactive; KCNK9 inh: inactive; KCNK3 inh: inactive

Results for c1ccc(CCNc2ccnc3cc4ccccc4cc23)cc1 ?
KCNQ1 block: 10*; Kir21 inh: -7.17*; hERG rescue: -39.5; KCNQ1 pot: inactive; KCNK9 inh: -7.34*; KCNK3 inh: inactive; KCNQ1 block val: 129.5*; CHO Tl flux: 0.377*; KCNQ2 spec: 81.3%*; KCNQ1-KCNE1 inh: 118.0%*
